The results in this text go back to ChEMBL document CHEMBL1687796, “Synthesis and spectrum of the neoglycoside ACHN-490” (2010).

In brackets after ≈: the same amount, converted by molar mass. Where only a bound is given, the exact number is not on record here.

Holding throughout (type): functional
In one experiment the test system is Acinetobacter sp. Put plainly: Antibacterial activity against Acinetobacter spp. by broth microdilution method. The gist of the method: (§1)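 MICs were determined by CLSI broth microdilution against clinical isolate panels that included aminoglycoside-resistant isolates. […] MIC90 was derived per group and not calculated when n was <10. Imipenem, ceftobiprole, ciprofloxacin and tigecycline MICs were also determined for the resistant isolates.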
On the technique in general: Broth dilution looks for growth in wells or tubes with falling amounts of substance.

The subject of a further experiment is Proteus mirabilis. Description: Antibacterial activity against Proteus mirabilis by broth microdilution method. The gist of the method: as §1
The test system of another experiment is Escherichia coli. Put plainly: Antibacterial activity against Escherichia coli by broth microdilution method. The gist of the method: as §1
The subject of another experiment is Enterobacter sp. Description: Antibacterial activity against Enterobacter spp. by broth microdilution method. The method in brief:
as §1

The next experiment has as its system Staphylococcus sp. Description: Antibacterial activity against Staphylococcus spp. by broth microdilution method. The gist of the method:
as §1

A further experiment concerns Citrobacter. Put plainly: Antibacterial activity against Citrobacter spp. by broth microdilution method. The gist of the method:
as §1

Another experiment concerns Serratia sp. Put plainly: Antibacterial activity against Serratia spp. by broth microdilution method. The settings on record: Serratia sp. (in: enterobacteria). The gist of the method:
as §1

Experiment [1] can be described thus: Antibacterial activity against indole positive Proteae by broth microdilution method. The method in brief:
as §1

A further experiment has as its system Klebsiella sp. Description: Antibacterial activity against Klebsiella spp. by broth microdilution method. The gist of the method:
as §1

Another experiment has as its system Pseudomonas aeruginosa. Description: Antibacterial activity against Pseudomonas aeruginosa by broth microdilution method. The method in brief: as §1

Usually MIC50 stands for an inhibitory concentration at the 50% level, which refers to growth in some studies and to a panel of isolates in others. In general, MIC90 refers to the lowest concentration that inhibits either 90% of growth or 90% of the strains tested, depending on the study. A low value points to higher susceptibility. In the case of `O=C(O)c1cn(C2CC2)c2cc(N3CCNCC3)c(F)cc2c1=O` [CIPROFLOXACIN], the MIC50 with Acinetobacter sp. was more than 16 µg/mL; in the experiment with Proteus mirabilis, 2 µg/mL (≈ 6.04 µM); against Escherichia coli, more than 16 µg/mL; with Enterobacter sp., 1 µg/mL (≈ 3.02 µM); in the experiment on Staphylococcus sp. it was 16 µg/mL (≈ 48.3 µM); against Citrobacter it was 8 µg/mL (≈ 24.1 µM). For the same molecule, the MIC50 with Serratia sp. came to 4 µg/mL (≈ 12.1 µM); in experiment [1] it was 16 µg/mL (≈ 48.3 µM); against Klebsiella sp., 16 µg/mL (≈ 48.3 µM); in the experiment on Pseudomonas aeruginosa it was 8 µg/mL (≈ 24.1 µM). Further, the MIC90 against Acinetobacter sp., in the experiment on Proteus mirabilis, in the experiment with Escherichia coli, with Enterobacter sp., against Staphylococcus sp. and in the experiment with Klebsiella sp. was more than 16 µg/mL in each case. In the experiment on Pseudomonas aeruginosa, this molecule showed an MIC90 of more than 16 µg/mL.
For the molecule `Nc1nc(/C(=N/O)C(=O)N[C@@H]2C(=O)N3C(C(=O)O)=C(/C=C4\CCN([C@@H]5CCNC5)C4=O)CS[C@H]23)ns1` [CEFTOBIPROLE], the MIC50 with Acinetobacter sp. was more than 32 µg/mL; with Proteus mirabilis it was 0.125 µg/mL (≈ 0.234 µM); against Escherichia coli, more than 32 µg/mL; with Enterobacter sp., more than 32 µg/mL; against Citrobacter, 1 µg/mL (≈ 1.87 µM); against Serratia sp., more than 32 µg/mL. In addition, the MIC50 is more than 32 µg/mL in experiment [1], more than 32 µg/mL against Klebsiella sp. and 16 µg/mL (≈ 29.9 µM) in the experiment with Pseudomonas aeruginosa. Also, the MIC90 in the experiment on Acinetobacter sp., in the experiment with Proteus mirabilis, in the experiment on Escherichia coli, against Enterobacter sp., in the experiment with Klebsiella sp. and against Pseudomonas aeruginosa was more than 32 µg/mL in each case.
